Screening data as filed in PubChem.
PRMT1 inh: inhibitors of human PRMT1 | recombinant PRMT1, activity-based probe fluorescence polarization | inhibition, % at 2.79 µM | hit rate 1.3% among 370,000;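 active = inhibition above about 21% made by adding two undisclosed values, limit read from the data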
RBBP9 inhibitor: blocks human serine hydrolase RBBP9. O75884. recombinant RBBP9, FP-Rh probe fluorescence polarization. inhibition, % at 7.94 µM. hit rate 0.2% among 220,000. AID 1515;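 active = inhibition above the campaign mean of all tested compounds plus 3 SD, cut at about 14% in these data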
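Test system: recombinant human RBBP9. Quantity: 2.5 µM RBBP9 dispensing solution, before mixing. Detection: FP readout at 525/598 nm. Reagent: Serine-hydrolase probe FP-Rh, 375 nM pre-mixing. Measure: % inhibition. Control set: DMSO-treated enzyme wells and wells lacking RBBP9. Buffer or medium: Tris-NaCl-Pluronic buffer, pH 8.0. Times: preincubation 30 min plus labeling 45 min at 25 °C.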
ABHD5 PLIN5 PPI: blocks binding of human ABHD5 to perilipin-5; Split G. princeps luciferase complementation, luminescence, 4 h; hit rate 0.78% among 360,000; AID 602281; Q00G26+Q8WTS1; inhibition, % at 4 µM;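 active = inhibition above the mean inhibition across every tested compound plus 3 SD, cut at about 22% in these data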
UHRF1 binding: blocks human UHRF1 binding to methylated DNA | UHRF1 binding to methylated oligo, TR-FRET | inhibition, % at 4.4 µM | hit rate 0.75% among 370,000 | AID 687016; in the data active = inhibition above about 21%;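 note: UHRF1 SRA domain binding a hemimethylated CpG hairpin DNA probe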
Target sequence (Q96T88 whole entry, looked up, the tested form may be a part): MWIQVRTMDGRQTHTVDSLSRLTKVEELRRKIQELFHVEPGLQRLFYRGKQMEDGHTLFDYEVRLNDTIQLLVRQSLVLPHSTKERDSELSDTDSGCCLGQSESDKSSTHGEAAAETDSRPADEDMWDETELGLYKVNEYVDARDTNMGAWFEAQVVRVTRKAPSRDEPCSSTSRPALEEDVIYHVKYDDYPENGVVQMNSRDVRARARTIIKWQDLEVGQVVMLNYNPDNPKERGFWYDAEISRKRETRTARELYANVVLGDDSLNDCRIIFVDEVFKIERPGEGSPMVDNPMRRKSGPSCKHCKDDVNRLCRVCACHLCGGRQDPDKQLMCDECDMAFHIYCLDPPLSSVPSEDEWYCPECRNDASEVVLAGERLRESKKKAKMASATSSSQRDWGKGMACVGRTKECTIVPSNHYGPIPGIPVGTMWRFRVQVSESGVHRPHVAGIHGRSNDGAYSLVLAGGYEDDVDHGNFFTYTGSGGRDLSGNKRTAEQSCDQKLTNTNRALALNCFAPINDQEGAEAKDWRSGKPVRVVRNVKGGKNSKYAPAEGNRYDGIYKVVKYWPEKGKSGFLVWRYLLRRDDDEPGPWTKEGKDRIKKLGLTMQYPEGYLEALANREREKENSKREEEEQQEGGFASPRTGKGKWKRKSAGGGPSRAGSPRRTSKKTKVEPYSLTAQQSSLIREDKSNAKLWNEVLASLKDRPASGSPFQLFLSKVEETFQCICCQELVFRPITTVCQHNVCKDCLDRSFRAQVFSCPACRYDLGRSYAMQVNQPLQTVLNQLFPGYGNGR
MBD2 inh: inhibitors of human MBD2 binding to methylated oligonucleotide; Q9UBB5; TR-FRET; inhibition, % at 4.4 µM; hit rate 0.31% among 370,000; AID 686964; in the data active = inhibition above about 13%
LEDGF integ inh: blocks HIV-1 LEDGF/p75-dependent DNA integration; inhibition, % at 3.7 µM; TR-FRET IN-LEDGF/p75 DNA integration, Eu/Cy5; hit rate 0.64% among 370,000;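 active = inhibition above the screen-wide mean plus 3 SD, cut at about 13% in these data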;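 note: signal is the Cy5 over europium emission ratio at 671 and 618 nm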
ABHD5 PLIN5 conf: ABHD5-PLIN5 interaction inhibition, confirmed; shares compounds with ABHD5 PLIN5 PPI; biochemical ABHD5-PLIN5 interaction, luminescence; hit rate 67% among 2,200; inhibition, % at 4 µM; in the data active = inhibition above about 23%
HNF4 counter: HNF4 split-luciferase signal hit, counter-screen. inhibition, % at 4 µM. HNF4 dimerization, luminescence, biochemical. hit rate 77% among 2,200. AID 651674. shares compounds with ABHD5 PLIN5 PPI;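 active = mean inhibition across replicate wells exceeding the computed hit threshold, cut at about 13% in these data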;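 note: light from luciferase halves that rejoin when HNF4 fusion proteins dimerize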
Hits are given with their value; i = inactive; nt = no result shown. Shown are actives, neighbours in structure and some others; about 3.1% of the full set was active somewhere.

SMILES	PRMT1 inh	RBBP9 inhibitor	ABHD5 PLIN5 PPI	UHRF1 binding	MBD2 inh	LEDGF integ inh	ABHD5 PLIN5 conf	HNF4 counter
COc1ccc(-c2sc3ccccc3c2-c2ccc(OCCN(C)C)cc2)cc1	i	nt	40	i	i	i	i	i
Cc1nnnn1/C(=C\c1ccccc1)C(=O)OCC(=O)Nc1ccc(Cl)cc1F	i	nt	68	i	i	i	92	85
Cc1ccc2c(c1)N(CCCC(=O)N(C)Cc1ccc(F)cc1)C(=O)CO2	i	nt	nt	i	i	i	nt	nt
Cc1sc2nc3ccc(NCc4ccco4)nn3c(=O)c2c1C	i	i	31	i	i	i	66	77
CC(C)C[C@H]1COc2ccc(Cl)cc2S(=O)(=O)N1Cc1cn(Cc2ccc(C(F)(F)F)cc2)nn1	i	nt	nt	i	i	i	nt	nt
COc1cc(C=C2C(=O)c3ccccc3C2=O)ccc1O	i	i	i	i	i	i	nt	nt
COC(=O)C1=C(C)N(C)C(=NCc2ccc3c(c2)OCO3)NC1c1cccc(Cl)c1 (configuration not stated)	i	nt	nt	i	i	i	nt	nt
O=C1C=C(NC2=CC3OC(c4ccccc4)OCC3OC2=O)CCC1 (configuration not stated)	i	i	26	i	i	i	87	95
CCCCCCCCCCCCCCCCn1cc[n+](C)c1	i	i	32	i	i	i	i	i
O=C(NCCc1ccccc1)OCc1cn(Cc2ccccc2F)nn1	i	nt	nt	i	i	i	nt	nt
Cc1ccc(/C=C/C(=O)c2nc3ccccc3[nH]2)cc1	i	i	69	i	i	i	90	85
CCOC(=O)NC1(NC(C)C)Oc2ccccc2O1	i	i	i	i	i	i	nt	nt
Cc1ccc2ccc(C)[n+](CCCS(=O)(=O)[O-])c2c1	i	i	i	i	i	i	nt	nt
Clc1ccc(-c2cc(-c3nnc4sc(Cc5cccs5)nn34)[nH]n2)cc1	i	nt	nt	i	i	i	nt	nt
O=c1c2c(-c3ccccc3)csc2nc2c3ccccc3c(NCCN3CCOCC3)nn12	i	i	23	i	i	i	i	i
CCCCCCN1CCS(=O)(=O)N(Cc2ccc(C)cc2)C(C(=O)OC)C1 (configuration not stated)	i	nt	nt	i	i	i	nt	nt
O=c1[nH][nH]c2c1[C@H](c1ccccc1)O[C@H](C1CCCCC1)C2	i	nt	31	i	i	i	34	44
C[C@H]1C(=O)N2[C@@H](C[C@]3(c4c[nH]c5ccccc45)c4ccccc4N(S(=O)(=O)c4ccccc4)[C@H]23)C(=O)N1C	i	nt	nt	i	i	i	nt	nt
CN(c1ccc(NC(=O)CCc2c[nH]c3ccccc23)cc1)c1ccccn1	i	nt	nt	i	i	i	nt	nt
COc1ccc(CNC(=O)c2cccc3c2C(=O)N(Cc2cccnc2)C3)cc1	i	i	i	i	i	i	nt	nt
CCOC(=O)C1CCCN(C(=O)c2cc(Nc3ccc(OC)c(OC)c3)nc3ccccc23)C1 (configuration not stated)	i	i	29	i	i	i	45	i
COC(=O)C1=C(C)NC2=C(C(=O)CCC2)C1c1ccc(-c2ccsc2C(=O)OC)o1 (configuration not stated)	i	i	24	i	i	i	i	i
CN(Cc1nccn1C)C(=O)c1cc(COc2cccc(C(F)(F)F)c2)on1	i	nt	i	i	i	i	nt	nt
O=C(NC1CCCCN(Cc2ccc(Cl)cc2)C1=O)c1ccccc1-c1ccc(Cl)c(Cl)c1 (configuration not stated)	i	nt	nt	i	i	i	nt	nt
O=C(N[C@H]1C[C@@H]2O[C@H](CO)CC[C@@H]2O[C@@H]1CCc1ccc(-c2cccnc2)cc1)c1cccc(F)c1	i	nt	nt	i	i	i	nt	nt
SMILES	PRMT1 inh	RBBP9 inhibitor	ABHD5 PLIN5 PPI	UHRF1 binding	MBD2 inh	LEDGF integ inh	ABHD5 PLIN5 conf	HNF4 counter
CCC(CO)Nc1cccc2c1S(=O)(=O)N(Cc1cn(Cc3ccc(Cl)cc3)nn1)Cc1ccccc1O2 (configuration not stated)	i	nt	nt	i	i	i	nt	nt
CN1C(=O)N(C)N(Cc2ccccc2)C(=O)N1Cc1ccccc1	i	nt	nt	i	i	i	nt	nt
N#Cc1nc(-c2ccccc2F)oc1NCCc1ccccc1	i	i	i	i	i	i	nt	nt
O=C(NNS(=O)(=O)c1ccccc1)c1ccncc1	i	i	i	i	i	i	nt	nt
CCN(CC)CCOc1ccc(/C(=C(\Cl)c2ccccc2)c2ccccc2)cc1	i	nt	49	i	i	i	76	29
Fc1cccc(Cc2c(-c3ccco3)nc3ccc(Cl)cn23)c1	nt	nt	74.9	nt	nt	nt	i	52.5
Clc1ccc2nc(-c3ccccc3)c(Cc3ccsc3)n2c1	nt	nt	i	nt	nt	nt	nt	nt
Oc1ccccc1-c1cc(-c2ccco2)[nH]n1	23	i	27	i	i	i	i	14
CC(Oc1ccccc1F)C(=O)NNC(=O)c1ccc(F)c(S(=O)(=O)N2CCOCC2)c1 (configuration not stated)	i	nt	63	i	i	i	i	i
O=C(/C=C/Sc1ccccc1)c1ccccc1	i	i	35	i	i	i	61	47
COc1ccc(N/N=C(\C#N)C(=N)SCc2ccccc2)cc1	i	i	39	i	i	i	38	37
CCCC(=O)NC(c1cccc([N+](=O)[O-])c1)c1ccc2cccnc2c1O (configuration not stated)	i	nt	29	i	i	i	26	i
Cc1cccc2sc(N(CCCN(C)C)C(=O)CCc3ccccc3)nc12	i	i	26.4	i	i	i	i	i
COc1cc(/C=C(/C(=O)c2cccs2)c2nc3ccccc3[nH]2)cc(OC)c1O	i	i	60.1	i	i	i	88.4	88.4
COc1ccc(/C=C2\CC/C(=C\c3ccc(OC)c(OC)c3)C2=O)cc1OC	i	i	31	i	i	i	58	44
Cc1cc(C)nc(N/N=C/C2=C(N3CCOCC3)C(=C\c3ccc(Cl)cc3)/CC2)n1	i	i	i	i	i	i	nt	nt
CCC(C(=O)Nc1ccccc1N1CCCC1)c1cccc(OC)c1 (configuration not stated)	i	nt	nt	i	i	i	nt	nt
COC(=O)[C@]12C[C@H](CC(=O)N3CCOCC3)C(=O)N(CCC3=CCCCC3)C1=C[C@H](C1CCCC1)O[C@@H]2C	i	nt	nt	i	i	i	nt	nt
Cc1cc2c(c(=O)n1Cc1cccnc1)C(c1ccccc1)C(C#N)=C(N)O2 (configuration not stated)	i	i	i	i	i	i	nt	nt
O=c1[nH]c(/C=C\c2cccnc2)c([N+](=O)[O-])c(=O)[nH]1	i	i	i	i	i	i	nt	nt
